One block for each compound: values may come before it.
Experiments:
[1] = molecular target: T1, Voltage-gated inwardly rectifying potassium channel KCNH2 (Homo sapiens, UniProt Q12809); assay: Displacement of [35S]MK-499 from human ERG
Rattus norvegicus [2] = assay: Natriuretic activity in Sprague-Dawley rat at 3 mg/kg via oral gavage administered 30 mins prior to void induction by loading saline measured upto 4 hrs relative to vehicle treated control; assay type: functional
How it was run: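 Acute 4 h diuresis/natriuresis study in SD rats given a single oral dose, n = 5 per group. Urinary sodium output is expressed as fold increase over vehicle-treated animals, with significance tested against vehicle.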

[3] = Half life in rat at 0.5 mg/kg, iv or 1 mg/kg, po; assay type: ADME, organism-based; details: in vivo
Rattus norvegicus [4] = assay: Natriuretic activity in Sprague-Dawley rat at 1 mg/kg via oral gavage administered 30 mins prior to void induction by loading saline measured upto 4 hrs relative to vehicle treated control; assay type: functional
How it was run: (§1)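 Acute rat diuresis model in male-unspecified Sprague-Dawley rats, single oral dose, urine collected over 4 h. Urine volume, sodium excretion and potassium excretion expressed as fold increase over vehicle-treated controls; n = 5 per group; significance tested against vehicle.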

Rattus norvegicus [5] = assay: Natriuretic activity in Sprague-Dawley rat at 0.3 mg/kg via oral gavage administered 30 mins prior to void induction by loading saline measured upto 4 hrs relative to vehicle treated control; assay type: functional; how it was run: as §1
[6] = Volume of distribution at steady state in rat at 0.5 mg/kg, iv or 1 mg/kg, po; assay type: ADME, organism-based; details: in vivo, read-out: Vdss
Rattus norvegicus [7] = assay: Kaliuretic activity in Sprague-Dawley rat at 3 mg/kg via oral gavage administered 30 mins prior to void induction by loading saline measured upto 4 hrs relative to vehicle treated control; assay type: functional; how it was run: as §1
[8] = Dose normalized AUC in rat at 1 mg/kg, po; assay type: ADME, organism-based; details: in vivo
[9] = Clearance in rat at 0.5 mg/kg, iv or 1 mg/kg, po; assay type: ADME, organism-based; details: in vivo
Rattus norvegicus [10] = assay: Diuretic activity in Sprague-Dawley rat at 0.3 mg/kg via oral gavage administered 30 mins prior to void induction by loading saline measured upto 4 hrs relative to vehicle treated control; assay type: functional; how it was run: as §1
[11] = molecular target: T1, Voltage-gated inwardly rectifying potassium channel KCNH2; assay: Inhibition of human ERG after 6 mins by electrophysiological assay
Rattus norvegicus [12] = assay: Kaliuretic activity in Sprague-Dawley rat at 0.3 mg/kg via oral gavage administered 30 mins prior to void induction by loading saline measured upto 4 hrs relative to vehicle treated control; assay type: functional; how it was run: as §1
[13] = Oral bioavailability in rat at 1 mg/kg; assay type: ADME, organism-based; details: in vivo
Rattus norvegicus [14] = assay: Kaliuretic activity in Sprague-Dawley rat at 1 mg/kg via oral gavage administered 30 mins prior to void induction by loading saline measured upto 4 hrs relative to vehicle treated control; assay type: functional; how it was run: as §1
Rattus norvegicus [15] = assay: Diuretic activity in Sprague-Dawley rat at 1 mg/kg via oral gavage administered 30 mins prior to void induction by loading saline measured upto 4 hrs relative to vehicle treated control; assay type: functional; how it was run: as §1
Rattus norvegicus [16] = assay: Diuretic activity in Sprague-Dawley rat at 3 mg/kg via oral gavage administered 30 mins prior to void induction by loading saline measured upto 4 hrs relative to vehicle treated control; assay type: functional
How it was run: (§2)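 Acute 4 h study in Sprague-Dawley rats after oral dosing, n = 5 per group. Urine volume and sodium and potassium excretion were expressed as fold increase over vehicle-treated animals. Significance was tested versus vehicle (p < 0.05 or p < 0.01).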

[17] = molecular target: T2, ATP-sensitive inward rectifier potassium channel 1 (Homo sapiens, UniProt P48048); assay: Inhibition of ROMK (unknown origin) after 30 mins by 86Rb+ efflux assay
T2 sequence (P48048 whole entry): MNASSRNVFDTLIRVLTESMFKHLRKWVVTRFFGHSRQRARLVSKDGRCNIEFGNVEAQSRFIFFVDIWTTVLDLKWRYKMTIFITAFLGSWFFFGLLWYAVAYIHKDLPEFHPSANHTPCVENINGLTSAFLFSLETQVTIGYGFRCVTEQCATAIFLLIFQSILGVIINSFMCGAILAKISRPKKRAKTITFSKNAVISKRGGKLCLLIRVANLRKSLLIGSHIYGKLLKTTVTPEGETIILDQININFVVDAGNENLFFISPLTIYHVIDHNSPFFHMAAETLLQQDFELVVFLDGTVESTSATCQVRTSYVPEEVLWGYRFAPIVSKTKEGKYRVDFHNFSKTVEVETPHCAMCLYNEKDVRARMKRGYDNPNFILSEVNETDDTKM

Homo sapiens [18] = species: Homo sapiens; assay: Selectivity ratio of IC50 for human ERG to IC50 for ROMK (unknown origin)
Rattus norvegicus [19] = assay: Natriuretic activity in Sprague-Dawley rat at 10 mg/kg via oral gavage administered 30 mins prior to void induction by loading saline measured upto 4 hrs relative to vehicle treated control; assay type: functional; how it was run: as §2
Rattus norvegicus [20] = assay: Diuretic activity in Sprague-Dawley rat at 10 mg/kg via oral gavage administered 30 mins prior to void induction by loading saline measured upto 4 hrs relative to vehicle treated control; assay type: functional; how it was run: as §2
[21] = Clearance in rat at 1 mg/kg, iv or 2 mg/kg, po; assay type: ADME, organism-based; details: in vivo
How it was run: (§3)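 Rats dosed once at 1 mg/kg IV and, separately, 2 mg/kg PO, with n = 3. Derived parameters were plasma clearance, Vdss, dose-normalized oral AUC (μM·h·kg/mg), half-life, and oral bioavailability (F%).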

[22] = Oral bioavailability in rat at 2 mg/kg; assay type: ADME, organism-based; details: in vivo; how it was run: as §3
[23] = Dose normalized AUC in rat at 2 mg/kg, po; assay type: ADME, organism-based; details: in vivo; how it was run: as §3
[24] = Half life in rat at 1 mg/kg, iv or 2 mg/kg, po; assay type: ADME, organism-based; details: in vivo; how it was run: as §3
[25] = Volume of distribution at steady state in rat at 1 mg/kg, iv or 2 mg/kg, po; assay type: ADME, organism-based; details: in vivo, read-out: Vdss; how it was run: as §3
Homo sapiens [26] = species: Homo sapiens; assay: Selectivity ratio of IC50 for human ERG to IC50 for ROMK (unknown origin) expressed in CHO cells by electrophysiological assay; assay type: cell-based
How it was run: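 Both channels were tested in electrophysiology (EP) assays. The ratio is the hERG EP IC50 divided by the ROMK EP IC50.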

[27] = molecular target: T2, ATP-sensitive inward rectifier potassium channel 1; assay: Inhibition of ROMK (unknown origin) expressed in CHO cells after 6 mins by electrophysiological assay; assay type: cell-based
Rattus norvegicus [28] = assay: Antihypertensive activity in spontaneously hypertensive rat assessed as reduction in systolic blood pressure at 25 mg/kg via oral gavage qd administered for 4 days measured on day 4 by telemetry (reference value: 2.5 +/- 2.2 mmHg); assay type: functional
Rattus norvegicus [29] = assay: Kaliuretic activity in Sprague-Dawley rat administered via oral gavage 30 mins prior to void induction by loading saline measured upto 4 hrs relative to vehicle treated control; assay type: functional; how it was run: as §2

T1 sequence (Q12809 whole entry): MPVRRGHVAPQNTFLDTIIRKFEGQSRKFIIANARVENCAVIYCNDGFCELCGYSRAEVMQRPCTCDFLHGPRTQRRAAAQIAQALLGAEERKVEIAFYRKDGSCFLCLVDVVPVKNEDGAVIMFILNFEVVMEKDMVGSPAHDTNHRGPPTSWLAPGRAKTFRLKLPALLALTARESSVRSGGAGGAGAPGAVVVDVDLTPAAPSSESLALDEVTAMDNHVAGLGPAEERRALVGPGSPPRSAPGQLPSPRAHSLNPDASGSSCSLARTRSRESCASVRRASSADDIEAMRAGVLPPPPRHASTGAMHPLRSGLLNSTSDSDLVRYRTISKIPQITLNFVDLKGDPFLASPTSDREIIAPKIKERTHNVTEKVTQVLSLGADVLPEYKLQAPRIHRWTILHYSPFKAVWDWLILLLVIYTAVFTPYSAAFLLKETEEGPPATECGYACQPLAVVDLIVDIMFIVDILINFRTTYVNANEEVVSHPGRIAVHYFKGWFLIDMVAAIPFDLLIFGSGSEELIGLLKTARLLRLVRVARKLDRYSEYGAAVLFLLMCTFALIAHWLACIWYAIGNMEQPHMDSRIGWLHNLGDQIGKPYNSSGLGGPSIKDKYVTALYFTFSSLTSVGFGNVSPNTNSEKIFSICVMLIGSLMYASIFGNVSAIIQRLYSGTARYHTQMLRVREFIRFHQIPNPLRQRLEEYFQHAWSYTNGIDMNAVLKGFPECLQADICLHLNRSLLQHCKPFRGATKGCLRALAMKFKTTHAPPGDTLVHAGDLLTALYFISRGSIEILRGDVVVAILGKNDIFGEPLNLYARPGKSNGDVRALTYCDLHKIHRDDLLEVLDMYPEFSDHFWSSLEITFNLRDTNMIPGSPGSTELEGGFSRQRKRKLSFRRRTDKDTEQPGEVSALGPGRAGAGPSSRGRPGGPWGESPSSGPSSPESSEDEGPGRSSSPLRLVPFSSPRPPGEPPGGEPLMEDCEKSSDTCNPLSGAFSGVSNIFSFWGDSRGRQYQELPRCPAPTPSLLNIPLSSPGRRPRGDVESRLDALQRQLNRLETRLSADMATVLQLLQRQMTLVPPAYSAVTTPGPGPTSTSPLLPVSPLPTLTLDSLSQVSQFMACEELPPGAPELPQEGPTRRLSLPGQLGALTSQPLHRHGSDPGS

half-life [3]: 51.6 min
Vd [6]: 5.8 L/kg
AUC/dose [8]: 0.13 µM·kg·h/mg
clearance [9]: 82 mL/min/kg
bioavailability [13]: 45%
Structure (SMILES): Cc1c([C@H](O)CN2CCN(C[C@@H](O)c3ccc4c(c3C)COC4=O)CC2)ccc2c1COC2=O
IC50 [1]: 47 µM
fold change (FC) (Rattus norvegicus [2]): 2.2
fold change (FC) (Rattus norvegicus [4]): 1.5
fold change (FC) (Rattus norvegicus [5]): 1.4
fold change (FC) (Rattus norvegicus [7]): 0.9
fold change (FC) (Rattus norvegicus [10]): 1.3
IC50 [11]: 22 µM
fold change (FC) (Rattus norvegicus [12]): 1.1
fold change (FC) (Rattus norvegicus [14]): 1
fold change (FC) (Rattus norvegicus [15]): 1.6
fold change (FC) (Rattus norvegicus [16]): 1.9

half-life [3]: 84 min
Vd [6]: 4.5 L/kg
AUC/dose [8]: 0.3 µM·kg·h/mg
clearance [9]: 54 mL/min/kg
bioavailability [13]: 44%
Structure (SMILES): Cc1c([C@H](O)CN2CCN(C[C@H](O)c3ccc4c(c3C)COC4=O)CC2)ccc2c1COC2=O
IC50 [1]: 100 µM
fold change (FC) (Rattus norvegicus [2]): 4.1
fold change (FC) (Rattus norvegicus [4]): 3.7
fold change (FC) (Rattus norvegicus [7]): 1.1
IC50 [11]: > 30 µM
fold change (FC) (Rattus norvegicus [14]): 1.3
fold change (FC) (Rattus norvegicus [15]): 3.5
fold change (FC) (Rattus norvegicus [16]): 4.5

IC50 [17]: 0.034 µM
Structure (SMILES): Cc1c(CCN2CCN(CC(O)c3ccc4c(c3C)COC4=O)CC2)ccc2c1COC2=O (centres undefined)

Structure (SMILES): Cc1c(C(O)CN2CCN(C(=O)Cc3ccc(-n4cnnn4)cc3)CC2)ccc2c1COC2=O (centres undefined)
IC50 [1]: 100 µM
IC50 [17]: 0.51 µM
Ratio IC50 (Homo sapiens [18]): 200

Structure (SMILES): Cc1c(C(C)CN2CCN(C(=O)Cc3ccc(-n4cnnn4)cc3)CC2)ccc2c1COC2=O (centres undefined)
IC50 [1]: 60 µM
IC50 [17]: 0.16 µM
Ratio IC50 (Homo sapiens [18]): 380

Ratio IC50 (Homo sapiens [18]): 39
Structure (SMILES): Cc1c(CCN2CCN(CCc3ccc4c(c3C)COC4=O)CC2)ccc2c1COC2=O
IC50 [1]: 3 µM

Structure (SMILES): Cc1c(C(O)CN2CCN(CC(O)c3ccc4c(c3C)COC4=O)CC2)ccc2c1COC2=O (centres undefined)
IC50 [1]: 23 µM
fold change (FC) (Rattus norvegicus [2]): 9.4
fold change (FC) (Rattus norvegicus [19]): 9.5
IC50 [11]: 28 µM
fold change (FC) (Rattus norvegicus [20]): 6.8
fold change (FC) (Rattus norvegicus [16]): 6.7

Structure (SMILES): Cc1c(C(F)CN2CCN(C(=O)Cc3ccc(-n4cnnn4)cc3)CC2)ccc2c1COC2=O (centres undefined)
IC50 [1]: 68 µM
clearance [21]: 58 mL/min/kg
bioavailability [22]: 36%
AUC/dose [23]: 0.23 µM·h
IC50 [17]: 0.069 µM
Ratio IC50 (Homo sapiens [18]): 1000
half-life [24]: 21 min
Vd [25]: 1.4 L/kg

Structure (SMILES): Cc1c(C(F)CN2CCN(CC(F)c3ccc4c(c3C)COC4=O)CC2)ccc2c1COC2=O (centres undefined)
IC50 [1]: 40 µM
fold change (FC) (Rattus norvegicus [2]): 1.7
Ratio IC50 (Homo sapiens [26]): > 770
IC50 [17]: 0.096 µM
fold change (FC) (Rattus norvegicus [19]): 3
Ratio IC50 (Homo sapiens [18]): 420
IC50 [27]: 0.117 µM
IC50 [11]: > 90 µM
fold change (FC) (Rattus norvegicus [20]): 3
fold change (FC) (Rattus norvegicus [16]): 1.6

Structure (SMILES): NS(=O)(=O)c1cc2c(cc1Cl)NCNS2(=O)=O [HYDROCHLOROTHIAZIDE]
Activity (Rattus norvegicus [28]): 15 mmHg
fold change (FC) (Rattus norvegicus [29]): 2

Reference: ChEMBL document CHEMBL4425169 (ACS Med Chem Lett, 2016)
